A word on the pEC50: it is the EC50 on a negative log10 scale, so that one unit is a factor of ten. For orientation: pIC50 means the IC50 on a negative log10 scale, so that one unit is a factor of ten.

pEC50, pIC50: −log10 of the molar value.

Assay [1] can be described thus: Inhibition of incorporation of labeled precursor into macromolecules of noninfected SC-1 cells with the compound at a concentration 100 uM determined against thymidine. The assay is classed as functional. The procedure, abridged:
(§1)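 Noninfected SC-1 cells were incubated with analogue as in the cytotoxicity setup, and [3H]thymidine, [3H]uridine or [3H]leucine was added. After 4 h, wells were washed with ice-cold PBS and cells were lysed in 1% SDS, 0.01 M EDTA, 0.01 M Tris pH 7.7. Lysates were dried on glass-fiber filters, and label is expressed as percent of incorporation in untreated cells.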

Assay [2] is described as follows: Inhibition of incorporation of labeled precursor into macromolecules of noninfected SC-1 cells with the compound at a concentration 300 uM determined against uridine. Type of assay: functional. The procedure, abridged:
(§2)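 SC-1 cells seeded in 24-well trays at 1 × 10^4 cells/mL, incubated overnight at 37 °C, then exposed to analogue for 72 h at 37 °C. Labeled thymidine (2.5 µCi), [3H-5,6]uridine or [3H-4,5]leucine was added. After 4 h, cells were washed with cold PBS, lysed in 1% SDS/0.01 M EDTA/0.01 M Tris pH 7.7, and lysates were dried on GF/B filters. Result given as % of untreated incorporation.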

For assay [3], the species on record is Mus musculus. Description: Concentration that reduces Rauscher murine leukemia virus titer by 50%. The assay is classed as functional, organism-based. The procedure, abridged: (§3)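 SC-1 cells (1 × 10^4/well) were pretreated with polybrene, infected 2 h at 37 °C with F-MuLV or R-MuLV in EMEM-5 with 8 µg/mL polybrene, washed, and refed with analogue for 72 h. They were then UV-irradiated and overlaid with XC cells (2 × 10^5) for 48 h, fixed and stained with crystal violet. Multinucleated cells were counted and EC50 was taken by linear regression versus untreated cultures.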

A short description of assay [4]: Selectivity index is the ratio of IC50 to EC50 of F-MuLV. The assay is classed as functional.
The species entered for assay [5] is Mus musculus. Description: Concentration that reduces Friend murine leukemia virus titer by 50%. The assay is classed as functional, organism-based. The procedure, abridged: as §3
Assay [6] is described as follows: Inhibition of incorporation of labeled precursor into macromolecules of noninfected SC-1 cells with the compound at a concentration 100 uM determined against leucine. The assay is classed as functional. The procedure, abridged:
as §1

The nature of assay [7]: Inhibition of incorporation of labeled precursor into macromolecules of noninfected SC-1 cells with the compound at a concentration 300 uM determined against leucine. The assay is classed as functional. The procedure, abridged:
as §2

The species named for assay [8] is Mus musculus. Description: Cytotoxicity was evaluated. Type of assay: functional. The procedure, abridged: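 SC-1 cells (1 × 10^4 cells/mL) were seeded, incubated overnight at 37 °C, refed with EMEM-10 and given diluted analogue in triplicate for 72 h at 37 °C. Cells were trypsinized and counted in a Coulter counter. The mean of three wells gave percent of control count, and IC50 was calculated by linear regression.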

The nature of assay [9]: Inhibition of incorporation of labeled precursor into macromolecules of noninfected SC-1 cells with the compound at a concentration 300 uM determined against thymidine. Type of assay: functional. The procedure, abridged: as §2
Assay [10] can be described thus: Selectivity index which is the ratio of IC50 to EC50 of R-MuLV. Type of assay: functional.
A short description of assay [11]: Inhibition of incorporation of labeled precursor into macromolecules of noninfected SC-1 cells with the compound at a concentration 100 uM determined against uridine. The assay is classed as functional. The procedure, abridged:
as §1

The subject of assay [12] is L1210. Description: Cytotoxicity was evaluated against L1210 leukemia cell line at 1000 ug/disk. The assay is classed as functional, Mus musculus. The procedure, abridged:
(§4)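 Disk zone assay: analogue dilutions on 6.5 mm paper disks were placed on dishes with a 0.8% agar bottom layer and a 0.44% soft-agar top layer of tumor cells (≤1 × 10^5/plate) in Fishers-CMRL-1066 with 12% horse serum. Plates were incubated 6-10 days and the inhibition zone was measured by microscope; 200 zone units = 6 mm.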

For assay [13], the system named is PO3. Description: Cytotoxicity was evaluated against PO3 cell line at 1000 ug/disk.
Assay [14] has as its system L1210. Description: Inhibitory activity against murine leukemia L1210 cells. The assay is classed as functional, cell-based. The conditions noted are these: Mus musculus.
Assay [15] is filed under the species Homo sapiens. Description: Cytotoxicity was evaluated against H125 human solid tumor at 500 ug/disk. The assay is classed as functional. The procedure, abridged:
as §4

Assay [16] in a line: Cytotoxicity was evaluated against low malignancy line at 500 ug/disk. Type of assay: functional. The procedure, abridged:
as §4

The test system of assay [17] is L1210. Description: Cytotoxicity was evaluated against L1210 leukemia cell line at 500 ug/disk. The assay is classed as functional, Mus musculus. The procedure, abridged: as §4
In assay [18] the test system is MC-38. Description: Cytotoxicity was evaluated against C38 solid tumor of mouse at 500 ug/disk. The assay is classed as functional. Further details: unit not given beside the values. The procedure, abridged:
as §4

Assay [19] is filed under the species Homo sapiens. Description: Cytotoxicity was evaluated against C116 human solid tumor at 500 ug/disk. Type of assay: functional. The procedure, abridged:
as §4

The species entered for assay [20] is Homo sapiens. Description: Cytotoxicity was evaluated against C116 human solid tumor at 1.5 ug/disk. The assay is classed as functional. The procedure, abridged: as §4
For assay [21], the species on record is Homo sapiens. Description: Cytotoxicity was evaluated against H125 human solid tumor at 1.5 ug/disk. Type of assay: functional. The procedure, abridged:
as §4

Assay [22] has as its system MC-38. Description: Cytotoxicity was evaluated against C38 solid tumor of mouse at 1.5 ug/disk. The assay is classed as functional. The procedure, abridged: as §4
Assay [23] in a line: Cytotoxicity was evaluated against CO9 solid tumor of mouse at 1.5 ug/disk. The assay is classed as functional. The procedure, abridged: as §4
Assay [24] relates to PO3. Description: Cytotoxicity was evaluated against PO3 cell line at 1.5 ug/disk. Type of assay: functional, Mus musculus. The procedure, abridged: as §4
Assay [25] is filed under the species Homo sapiens. Description: Cytotoxicity was evaluated against PO1 human solid tumor at 1.5 ug/disk. Type of assay: functional. The procedure, abridged:
as §4

Assay [26] can be described thus: Cytotoxicity was evaluated against low malignancy line at 1.5 ug/disk. Type of assay: functional. The procedure, abridged: as §4
The test system of assay [27] is Nucleic Acid. Description: Compound was evaluated for inhibition of macromolecular synthesis in murine leukemia L1210 cells at 4 hour against RNA. Type of assay: functional, cell-based. Further details: scale not given: the % may be the effect or the level left. The conditions noted are these: Mus musculus.
Assay [28] has as its system Nucleic Acid. Description: Compound was evaluated for inhibition of macromolecular synthesis in murine leukemia L1210 cells at 8 hour against DNA. Type of assay: functional, cell-based. The arrangement: scale not given: the % may be the effect or the level left. The conditions noted are these: Mus musculus.
Assay [29] is described as follows: Cytotoxicity was evaluated against low malignancy line at 1000 ug/disk. Type of assay: functional. The procedure, abridged: as §4
In assay [30] the test system is Nucleic Acid. Description: Compound was evaluated for inhibition of macromolecular synthesis in murine leukemia L1210 cells at 8 hour against RNA. Type of assay: functional, cell-based. The arrangement: scale not given: the % may be the effect or the level left. The conditions noted are these: Mus musculus.
For assay [31], the species on record is Mus musculus. Description: Compound was evaluated for inhibition of macromolecular synthesis in murine leukemia L1210 cells at 8 hour against Protein. The assay is classed as functional. The arrangement: scale not given: the % may be the effect or the level left.
Assay [32] has as its system Nucleic Acid. Description: Compound was evaluated for inhibition of macromolecular synthesis in murine leukemia L1210 cells at 1 hour against RNA. Type of assay: functional, cell-based. The arrangement: scale not given: the % may be the effect or the level left. The conditions noted are these: Mus musculus.
Assay [33] concerns Nucleic Acid. Description: Compound was evaluated for inhibition of macromolecular synthesis in murine leukemia L1210 cells at 4 hour against DNA. The assay is classed as functional, cell-based. The arrangement: scale not given: the % may be the effect or the level left. The conditions noted are these: Mus musculus.
The test system of assay [34] is MC-38. Description: Cytotoxicity was evaluated against C38 solid tumor of mouse at 1000 ug/disk. Type of assay: functional. The procedure, abridged: as §4
Assay [35] is filed under the species Mus musculus. Description: Compound was evaluated for inhibition of macromolecular synthesis in murine leukemia L1210 cells at 1 hour against Protein. The arrangement: scale not given: the % may be the effect or the level left. Type of assay: functional.
For assay [36], the species on record is Mus musculus. Description: Compound was evaluated for inhibition of macromolecular synthesis in murine leukemia L1210 cells at 4 hour against Protein. The assay is classed as functional. Further details: scale not given: the % may be the effect or the level left.
The subject of assay [37] is Nucleic Acid. Description: Compound was evaluated for inhibition of macromolecular synthesis in murine leukemia L1210 cells at 1 hour against DNA. Type of assay: functional, cell-based. The arrangement: scale not given: the % may be the effect or the level left. The conditions noted are these: Mus musculus.
The species named for assay [38] is Homo sapiens. Description: Cytotoxicity was evaluated against C116 human solid tumor at 1000 ug/disk. Type of assay: functional. The procedure, abridged: as §4
A short description of assay [39]: Cytotoxicity was evaluated against CO9 solid tumor of mouse at 500 ug/disk. Type of assay: functional. The procedure, abridged: as §4
For assay [40], the species on record is Homo sapiens. Description: Cytotoxicity was evaluated against PO1 human solid tumor at 500 ug/disk. Type of assay: functional. The procedure, abridged: as §4

For the molecule `Nc1ncnc2c1ncn2C=C=CCO`, the Precursor inhibition was 80% in assay [1]; 105% in assay [2]; 94% in [6]; 79% in assay [7]; 46% in assay [9]; 107% in assay [11]. For the same molecule, the negative-log EC50 (pEC50) in the assay filed under Mus musculus [3] is 4.06; in the assay filed under Mus musculus [5], 3.91. Besides, the SI came to 1.4 in assay [4] and 1.9 in assay [10]. In addition, the pIC50 was 3.77 in the assay listed under Mus musculus [8] and 3.82 with L1210 [14]. Moreover, the Cytotoxicity in the assay on L1210 [12] came to 160; in the assay on PO3 [13] it was 0.

In the case of `Nc1ncnc2c1ncn2CC#CCCl`, the Cytotoxicity in the assay listed under Homo sapiens [15] is 900; in [16], 950; with L1210 [17], 930; in the assay on MC-38 [18] it was 950; in the assay with PO3 [13], 520. In the assay on L1210 [14], this molecule showed a pIC50 of 4.05.

Regarding `Nc1ncnc2c1ncn2C=C=CCCl`, the Cytotoxicity in the assay filed under Homo sapiens [15] is on record as 300; in [16], 280; in the assay with L1210 [17], 280; in the assay filed under Homo sapiens [19], 300; in the assay on MC-38 [18], 400; in the assay with PO3 [13], 300. In the assay with L1210 [14], this molecule had a negative-log IC50 (pIC50) of 4.35.

With `Nc1ncnc2c1ncn2[C@@H]1C=C(CO)[C@@H](O)[C@H]1O` [NEOPLANOCIN A], the Cytotoxicity in the assay listed under Homo sapiens [20] is on record as 340; in the assay listed under Homo sapiens [21], 400; in the assay on MC-38 [22], 0; in [23], 40; in the assay on PO3 [24], 80; in the assay filed under Homo sapiens [25], 0. The molecule further returned a Cytotoxicity in assay [26] of 100.

For the molecule `Oc1nccc(NCC#CCCl)n1`, the Control in the assay on Nucleic Acid [27] was found to be 60%; in the assay with Nucleic Acid [28], 5%; in the assay with Nucleic Acid [30] it was 18%; in the assay filed under Mus musculus [31], 55%; with Nucleic Acid [32], 75%; in the assay on Nucleic Acid [33], 35%. Also, the Control in the assay listed under Mus musculus [35] was 85%; in the assay filed under Mus musculus [36], 70%; with Nucleic Acid [37] it was 60%. Moreover, the Cytotoxicity in [29] is on record as 600; with MC-38 [34], 720; with L1210 [12], 530; in the assay filed under Homo sapiens [38] it was 660. The pIC50 with L1210 [14] is 4.70.

As to `Cc1cn(C/C=C\CCl)c(=O)[nH]c1=O`, the Cytotoxicity in [39] turned out to be 320; in the assay filed under Homo sapiens [40] it was 550; in [16], 400; with L1210 [17] it was 610. The same molecule had a pIC50 in the assay on L1210 [14] of 4.34.

For `Cc1cn(C=C=CCO)c(=O)nc1N`, the Cytotoxicity in assay [29] was found to be 550; in the assay listed under Homo sapiens [19], 500; with MC-38 [18], 520; with L1210 [12] it was 500. Besides, the pIC50 with L1210 [14] is 3.21.

The record behind these values is ChEMBL document CHEMBL1125745, “Unsaturated and carbocyclic nucleoside analogues: synthesis, antitumor, and antiviral activity” (J Med Chem, 1991).
